According to ChEMBL document CHEMBL5303300, “EUbOPEN Chemogenomics Library - Multiplex” (2023):
Values joined by “and” are separate entries in the source; they are usually repeats but may differ in a detail not shown here. Equal entries are not always repeated.

System: HEK-293T
Assay: Multiplex assay against HEK293T
Type: toxicity, cell-based
Conditions: human, number of replicates 2
In short: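 Cells stained live at seeding with Hoechst33342, BioTracker Green Microtubule Cytoskeleton Dye, MitoTracker Red and Annexin V Alexa Fluor 680 were imaged on a CQ1 microscope at 37°C and 5% CO2 after compound addition. Their classification by CellPathfinder machine-learning gating ran from Hoechst high-intensity objects versus normal cells, to healthy, pyknosed or fragmented nuclei among normal cells, to mitotic or apoptotic among pyknosed cells. Tubulin, mitochondrial-mass and membrane-permeability phenotypes are per cents of healthy-nucleus cells.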

[1] = 12 h, 1 µM, compound concentration 1 uM
[2] = 12 h, 10 µM, compound concentration 10 uM
[3] = 24 h, 1 µM, compound concentration 1 uM
[4] = 24 h, 10 µM, compound concentration 10 uM
[5] = 48 h, 1 µM, compound concentration 1 uM
[6] = 48 h, 10 µM, compound concentration 10 uM

Compound: CN1CCN(c2ccc(-n3cc(-c4ccncc4OCC4CCNCC4)cn3)cc2)CC1
- Population Apoptotic (%) [1]: 50% and 48%
- Population Fragmented Nuclei (%) [1]: 4% and 3%
- Population Healthy Nuclei (%) [1]: 86% and 85%
- Population Hoechst High Intensity Objects (%) [1]: 7% and 5%
- Population Membrane Permeable-Phenotype (%) [1]: 4% and 2%
- Population Mitochondria Different-Phenotype (%) [1]: 9% and 10%
- Population Mitotic Cells (%) [1]: 50% and 51%
- Population Normal (%) [1]: 92% and 94%
- Population Pyknosed Nuclei (%) [1]: 9% and 11%
- Population Tubulin-Different-Phenotype (%) [1]: 38%
- Total Cell Count [1]: 587 and 556
- Population Apoptotic (%) [2]: 88% and 66%
- Population Fragmented Nuclei (%) [2]: 1%
- Population Healthy Nuclei (%) [2]: 94% and 95%
- Population Hoechst High Intensity Objects (%) [2]: 3% and 5%
- Population Membrane Permeable-Phenotype (%) [2]: 4% and 6%
- Population Mitochondria Different-Phenotype (%) [2]: 28% and 17%
- Population Mitotic Cells (%) [2]: 11% and 33%
- Population Normal (%) [2]: 96% and 94%
- Population Pyknosed Nuclei (%) [2]: 3% and 2%
- Population Tubulin-Different-Phenotype (%) [2]: 71% and 76%
- Total Cell Count [2]: 452 and 604
- Population Apoptotic (%) [3]: 29% and 50%
- Population Fragmented Nuclei (%) [3]: 6% and 7%
- Population Healthy Nuclei (%) [3]: 84% and 83%
- Population Hoechst High Intensity Objects (%) [3]: 8% and 7%
- Population Membrane Permeable-Phenotype (%) [3]: 3% and 1%
- Population Mitochondria Different-Phenotype (%) [3]: 2% and 6%
- Population Mitotic Cells (%) [3]: 70% and 50%
- Population Normal (%) [3]: 91% and 92%
- Population Pyknosed Nuclei (%) [3]: 8% and 9%
- Population Tubulin-Different-Phenotype (%) [3]: 18% and 21%
- Total Cell Count [3]: 857 and 751
- Population Apoptotic (%) [4]: 66% and 54%
- Population Fragmented Nuclei (%) [4]: 4% and 3%
- Population Healthy Nuclei (%) [4]: 93% and 94%
- Population Hoechst High Intensity Objects (%) [4]: 7% and 6%
- Population Membrane Permeable-Phenotype (%) [4]: 6% and 8%
- Population Mitochondria Different-Phenotype (%) [4]: 20% and 11%
- Population Mitotic Cells (%) [4]: 33% and 45%
- Population Normal (%) [4]: 92% and 93%
- Population Pyknosed Nuclei (%) [4]: 1%
- Population Tubulin-Different-Phenotype (%) [4]: 75% and 80%
- Total Cell Count [4]: 463 and 591
- Population Apoptotic (%) [5]: 11% and 20%
- Population Fragmented Nuclei (%) [5]: 16% and 11%
- Population Healthy Nuclei (%) [5]: 79% and 85%
- Population Hoechst High Intensity Objects (%) [5]: 10% and 9%
- Population Membrane Permeable-Phenotype (%) [5]: 3%
- Population Mitochondria Different-Phenotype (%) [5]: 0% and 2%
- Population Mitotic Cells (%) [5]: 88% and 80%
- Population Normal (%) [5]: 89% and 90%
- Population Pyknosed Nuclei (%) [5]: 4% and 3%
- Population Tubulin-Different-Phenotype (%) [5]: 7% and 11%
- Total Cell Count [5]: 1935 and 1522
- Population Apoptotic (%) [6]: 81% and 57%
- Population Fragmented Nuclei (%) [6]: 11% and 10%
- Population Healthy Nuclei (%) [6]: 86% and 85%
- Population Hoechst High Intensity Objects (%) [6]: 9%
- Population Membrane Permeable-Phenotype (%) [6]: 4%
- Population Mitochondria Different-Phenotype (%) [6]: 6% and 10%
- Population Mitotic Cells (%) [6]: 18% and 42%
- Population Normal (%) [6]: 90%
- Population Pyknosed Nuclei (%) [6]: 1% and 3%
- Population Tubulin-Different-Phenotype (%) [6]: 56% and 45%
- Total Cell Count [6]: 617 and 528

Compound: COc1cccc(Cn2cc(C(=O)Nc3ccc(C)c(S(=O)(=O)N4CCOCC4)c3)c(-c3ccc(C)cc3)n2)c1
- Population Apoptotic (%) [1]: 39% and 54%
- Population Fragmented Nuclei (%) [1]: 2%
- Population Healthy Nuclei (%) [1]: 81% and 84%
- Population Hoechst High Intensity Objects (%) [1]: 5% and 4%
- Population Membrane Permeable-Phenotype (%) [1]: 6% and 4%
- Population Mitochondria Different-Phenotype (%) [1]: 25% and 22%
- Population Mitotic Cells (%) [1]: 60% and 45%
- Population Normal (%) [1]: 94% and 95%
- Population Pyknosed Nuclei (%) [1]: 15% and 12%
- Population Tubulin-Different-Phenotype (%) [1]: 76%
- Total Cell Count [1]: 633 and 601
- Population Apoptotic (%) [2]: 35% and 56%
- Population Fragmented Nuclei (%) [2]: 1% and 3%
- Population Healthy Nuclei (%) [2]: 83%
- Population Hoechst High Intensity Objects (%) [2]: 6% and 7%
- Population Membrane Permeable-Phenotype (%) [2]: 21% and 19%
- Population Mitochondria Different-Phenotype (%) [2]: 24% and 26%
- Population Mitotic Cells (%) [2]: 64% and 43%
- Population Normal (%) [2]: 93% and 92%
- Population Pyknosed Nuclei (%) [2]: 14% and 13%
- Population Tubulin-Different-Phenotype (%) [2]: 84% and 87%
- Total Cell Count [2]: 611 and 568
- Population Apoptotic (%) [3]: 46% and 42%
- Population Fragmented Nuclei (%) [3]: 5% and 4%
- Population Healthy Nuclei (%) [3]: 84% and 87%
- Population Hoechst High Intensity Objects (%) [3]: 9% and 6%
- Population Membrane Permeable-Phenotype (%) [3]: 5% and 6%
- Population Mitochondria Different-Phenotype (%) [3]: 13% and 12%
- Population Mitotic Cells (%) [3]: 53% and 57%
- Population Normal (%) [3]: 90% and 93%
- Population Pyknosed Nuclei (%) [3]: 9% and 8%
- Population Tubulin-Different-Phenotype (%) [3]: 59%
- Total Cell Count [3]: 851 and 807
- Population Apoptotic (%) [4]: 34% and 50%
- Population Fragmented Nuclei (%) [4]: 3% and 2%
- Population Healthy Nuclei (%) [4]: 81% and 83%
- Population Hoechst High Intensity Objects (%) [4]: 8%
- Population Membrane Permeable-Phenotype (%) [4]: 19% and 22%
- Population Mitochondria Different-Phenotype (%) [4]: 21% and 22%
- Population Mitotic Cells (%) [4]: 65% and 50%
- Population Normal (%) [4]: 91%
- Population Pyknosed Nuclei (%) [4]: 15% and 13%
- Population Tubulin-Different-Phenotype (%) [4]: 90%
- Total Cell Count [4]: 684 and 610
- Population Apoptotic (%) [5]: 27% and 29%
- Population Fragmented Nuclei (%) [5]: 8%
- Population Healthy Nuclei (%) [5]: 87% and 85%
- Population Hoechst High Intensity Objects (%) [5]: 9%
- Population Membrane Permeable-Phenotype (%) [5]: 7%
- Population Mitochondria Different-Phenotype (%) [5]: 3% and 4%
- Population Mitotic Cells (%) [5]: 72% and 70%
- Population Normal (%) [5]: 90%
- Population Pyknosed Nuclei (%) [5]: 4% and 5%
- Population Tubulin-Different-Phenotype (%) [5]: 39% and 45%
- Total Cell Count [5]: 1564 and 1391
- Population Apoptotic (%) [6]: 23% and 62%
- Population Fragmented Nuclei (%) [6]: 5%
- Population Healthy Nuclei (%) [6]: 86% and 83%
- Population Hoechst High Intensity Objects (%) [6]: 9%
- Population Membrane Permeable-Phenotype (%) [6]: 26% and 27%
- Population Mitochondria Different-Phenotype (%) [6]: 13% and 12%
- Population Mitotic Cells (%) [6]: 76% and 37%
- Population Normal (%) [6]: 90%
- Population Pyknosed Nuclei (%) [6]: 7% and 10%
- Population Tubulin-Different-Phenotype (%) [6]: 87% and 91%
- Total Cell Count [6]: 752 and 689
